Assay outcomes: PubChem, several laboratories
Most compounds without a hit are left out; they make up all but 2.6% or so of the library.
FGF22 binding – FGF22 (human) thermal shift binding. Q9HCT0. recombinant FGF22 thermal shift, SYPRO orange fluorescence; percent of sucrose octasulfate shift, DMSO zero. activity (Tm shift, normalised), % at 9.99 µM. 340,000 tested, 1.5% active. AID 651658;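 active = mean Tm shift, scaled 0 neutral to 100 positive control, at about 1.3% or above, every replicate too, limit read from the data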
Target sequence (Q9HCT0 whole entry, looked up): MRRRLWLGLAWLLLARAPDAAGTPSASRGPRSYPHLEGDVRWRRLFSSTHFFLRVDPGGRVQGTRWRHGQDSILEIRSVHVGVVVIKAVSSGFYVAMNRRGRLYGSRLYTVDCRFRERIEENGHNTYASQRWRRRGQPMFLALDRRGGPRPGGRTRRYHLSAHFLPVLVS
SIRT5 inh – inhibitors of human sirtuin-5 desuccinylase | Purified SirT5, succinyl-peptide AMC, trypsin-coupled fluorescence | inhibition, % at 15 µM | 330,000 tested, 1.1% active | AID 652115; in the data active = inhibition above about 15%
Target sequence (Q9NXA8 whole entry, looked up): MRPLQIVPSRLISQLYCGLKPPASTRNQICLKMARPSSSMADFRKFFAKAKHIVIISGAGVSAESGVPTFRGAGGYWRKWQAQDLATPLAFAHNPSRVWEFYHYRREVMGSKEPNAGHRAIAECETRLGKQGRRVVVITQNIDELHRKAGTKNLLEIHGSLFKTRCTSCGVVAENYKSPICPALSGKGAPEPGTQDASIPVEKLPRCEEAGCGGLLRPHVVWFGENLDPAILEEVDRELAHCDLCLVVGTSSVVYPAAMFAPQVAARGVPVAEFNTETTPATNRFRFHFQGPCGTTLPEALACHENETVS
Casp6 inh – inhibitors of human caspase-6; P55212; purified caspase-6, Z-VEID-R110 cleavage fluorescence; inhibition, % at 12.5 µM; 350,000 tested, 0.53% active; AID 686996;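 active = mean inhibition across replicates at least about 35%, with every replicate also reaching that limit, limit read from the data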;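 also: 0% = median of neutral control wells and 100% = no fluorescence left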
UCH37 DUB inh – human UCH37 deubiquitinating enzyme inhibition. purified proteasome/UCH37, Ub-AMC cleavage fluorescence. inhibition, % (concentration not given with the values). AID 588478. 330,000 tested, 0.33% active;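 active = mean inhibition over replicate wells above about 20%, limit read from the data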;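 also: 0% = compound-free wells with enzyme and 100% = wells lacking proteasome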
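Material: human UCH37 enzyme supplied as purified proteasome complex / Amount: 0.15 nM proteasome as dispensed / Buffer or medium: pH 7.4 Tris-HCl (50 mM) with ovalbumin, ATP-MgCl2, DTT / Times: preincubation 30 min, reaction 25 min, room temperature / Technique: AMC fluorescence from Ub-AMC cleavage, excitation 355 nm, emission 460 nm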
NSD2 inh – blocks human histone methyltransferase NSD2 | O96028 | NSD2 peptide methylation, AlphaScreen, 120 min | inhibition, % at 12.5 µM | 310,000 tested, 0.54% active | AID 743445; in the data active = inhibition above about 50%
Active calls of the source: *.

Results for COC(=O)c1ccc(C=NN2CCN(Cc3ccccc3Cl)CC2)cc1 ?
UCH37 DUB inh: 6

How did COc1ccccc1C#Cc1ccc2c(c1)[C@@H]1[C@@H](CCN1C(=O)c1cccc(F)c1)[C@H](CO)N2 do in these assays?
SIRT5 inh: 18*; Casp6 inh: -1

How did O=C(COC(=O)c1cc(=O)[nH]c2ccccc12)NC1CCCC1 do in these assays?
FGF22 binding: 0; SIRT5 inh: 25*; Casp6 inh: 18; UCH37 DUB inh: -42; NSD2 inh: -2

Results for CO[C@@H]1CN(C)C(=O)c2cc(NS(C)(=O)=O)ccc2OC[C@@H](C)NC[C@@H]1C ?
SIRT5 inh: -4; Casp6 inh: 2

What do the screens show for `Cc1cccc(C(=O)Nc2ccc(NC(=O)c3ccccc3)cc2)c1`?
FGF22 binding: 0; SIRT5 inh: 1; Casp6 inh: 0; UCH37 DUB inh: 6; NSD2 inh: 0

What do the screens show for `O=C(c1cccs1)N1CCN(c2nc3c(F)cc(F)cc3s2)CC1`?
FGF22 binding: 0; SIRT5 inh: 18*; Casp6 inh: 1; UCH37 DUB inh: -1; NSD2 inh: -4

What do the screens show for `CN1c2ccc(C3=CCCCC3)cc2[C@@H]2[C@@H](CCN2C(=O)C2CCCCC2)[C@@H]1CO`?
SIRT5 inh: 18*

Results for O=c1[nH]c(/C=C\c2cccs2)nc(O)c1[N+](=O)[O-] ?
FGF22 binding: 0; SIRT5 inh: 6; Casp6 inh: 22; UCH37 DUB inh: 21*; NSD2 inh: 11

Results for COC(=O)/C=C/c1sc2nc(C)cc(C)c2c1N=CN(C)C ?
FGF22 binding: 0; SIRT5 inh: 32*; UCH37 DUB inh: 2; NSD2 inh: -4

How did COc1ccc(C=NN2C(C)CCCC2C)cc1O (configuration not stated) do in these assays?
UCH37 DUB inh: 1

What do the screens show for `C/C=C/c1ccc([C@H]2[C@@H](CO)N(Cc3cccc(F)c3)C23CN(C(=O)CC)C3)cc1`?
FGF22 binding: 0; SIRT5 inh: 2; Casp6 inh: 1

How did CCN1CCN(Cc2ccc(NC(=O)c3ccc(C)c(NC(=O)c4c[nH]c5cc(C(F)(F)F)ccc5c4=O)c3)cc2C(F)(F)F)CC1 do in these assays?
FGF22 binding: 0; SIRT5 inh: -6; Casp6 inh: -6; UCH37 DUB inh: 4

How did Cc1cc(=O)n(CCCO)c(O)c1C#N do in these assays?
UCH37 DUB inh: -2; NSD2 inh: 0

How did CCOc1ccc(OCc2cccc(C(=O)N/N=C/c3cccnc3)c2)cc1 do in these assays?
NSD2 inh: 8

Results for C[C@@H]1CN([C@H](C)CO)C(=O)Cc2cc(NS(=O)(=O)c3ccc(F)cc3)ccc2O[C@H]1CN(C)CC1CCCCC1 ?
FGF22 binding: 0; SIRT5 inh: 23*; Casp6 inh: 2

What do the screens show for `O=C(c1ccccc1F)N1CC(=O)N2[C@@H](CO)[C@H](c3ccc(C#Cc4ccccc4)cc3)[C@@H]2C1`?
SIRT5 inh: 2; Casp6 inh: 1

What do the screens show for `O=C1N/C(=C/c2cccn2-c2ccccc2)C(=O)N1Cc1ccccc1F`?
UCH37 DUB inh: 1; NSD2 inh: -1

Results for COCCn1c(CCC(=O)O)ccc1-c1cccs1 ?
FGF22 binding: 0; SIRT5 inh: 8; Casp6 inh: 6; UCH37 DUB inh: -26; NSD2 inh: 2

Results for O=C(/C=C/c1ccco1)N(Cc1ccc(Cl)cc1)C1CCS(=O)(=O)C1 (configuration not stated) ?
FGF22 binding: 0; SIRT5 inh: 57*; Casp6 inh: 5; UCH37 DUB inh: 8; NSD2 inh: 3

Results for O=C(Nc1ccccc1)c1ccccc1OCc1cccc([N+](=O)[O-])c1 ?
FGF22 binding: 0; SIRT5 inh: -4; Casp6 inh: 36*; UCH37 DUB inh: 5; NSD2 inh: 12

How did O=c1cc(Br)c(O)c(Br)cc1Br do in these assays?
FGF22 binding: 1; SIRT5 inh: 9; Casp6 inh: 91*; UCH37 DUB inh: 8; NSD2 inh: 9

How did COc1ccc(N(C(=O)CCl)C(C(=O)NCCc2ccccc2)c2cccs2)cc1 (configuration not stated) do in these assays?
FGF22 binding: 43*; SIRT5 inh: 2; Casp6 inh: 2; UCH37 DUB inh: 0; NSD2 inh: 8

What do the screens show for `Cc1nn(CCc2nc(-c3ccco3)cs2)c2[nH]c(=O)cc(C(F)(F)F)c12`?
FGF22 binding: 1; SIRT5 inh: 16*; Casp6 inh: 49*; UCH37 DUB inh: 0; NSD2 inh: 25

How did CCC(C)n1nccc1NC(=O)C(C)Cl (configuration not stated) do in these assays?
FGF22 binding: 43*; SIRT5 inh: -3; Casp6 inh: -1; UCH37 DUB inh: 1; NSD2 inh: -3

Results for COc1ccc(Cl)cc1C(=O)NNC(=O)CSc1nncn1C ?
FGF22 binding: 43*; Casp6 inh: 5; UCH37 DUB inh: 3; NSD2 inh: 0

Results for CCC(O)CC(C(=O)NNc1ccccc1)C(=O)NNc1ccccc1 (configuration not stated) ?
FGF22 binding: 0; Casp6 inh: 0; UCH37 DUB inh: 30*; NSD2 inh: -3

Results for CCOC(=O)CSc1nc2ccccc2c(=O)n1CC ?
UCH37 DUB inh: 1; NSD2 inh: -4

How did CNc1ccc(Br)cc1C(O)c1ccccc1 (configuration not stated) do in these assays?
FGF22 binding: 0; SIRT5 inh: 37*; Casp6 inh: 0; UCH37 DUB inh: 5; NSD2 inh: 0

Results for C[C@H]1CCCCO[C@@H](CN(C)C(=O)c2ccncc2)[C@@H](C)CN([C@@H](C)CO)C(=O)c2cc(NC(=O)NC3CCCCC3)ccc2O1 ?
FGF22 binding: 0

How did C[C@@H]1CCCCO[C@@H](CN(C)S(=O)(=O)c2ccc(Cl)cc2)[C@@H](C)CN([C@H](C)CO)C(=O)c2cc(NS(=O)(=O)c3ccc(F)cc3)ccc2O1 do in these assays?
FGF22 binding: 0; SIRT5 inh: 15*; Casp6 inh: -1

What do the screens show for `CCC(=O)c1ccc(OCC(O)Cn2c(C)nc3ccccc32)cc1` (configuration not stated)?
UCH37 DUB inh: 0; NSD2 inh: 0
